PubChem BioAssay
Records with an inconclusive call do not appear.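 The calls were made as follows, unless noted: active = inhibition over a set limit, the all-compound mean plus 3 SD, in both replicate runs; inconclusive = over that limit in just one replicate run; inactive = at or under that limit in both runs.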

Key:
[1] = S. cerevisiae growth inhibition in permissive medium (OD615), pilot counter-assay for S. cerevisiae lifespan shortening project, permissive growth control (AID 705;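 active = growth inhibition above 25% in both replicates, a cutoff set 3 SD above the mean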); details: OD615, 24 h, at 10 µM, hits give high values
Summary of the method: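 System: engineered DeaD yeast; Medium: permissive raffinose/galactose medium; Compound dosing: 10 µM single dose, 0.25% DMSO; Incubation: 4 h cell pre-growth, 24 h exposure at 30 °C; Technique: OD at 615 nm; Evaluation: growth inhibition from lowered OD615 after 24 h.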

[2] = S. cerevisiae growth inhibition in restrictive medium, OD615, pilot screen, restrictive growth control, yeast lifespan reduction project (AID 706;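 active = growth inhibition above a set limit, 3 SD over mean compound inhibition, in both replicates, cut at about 43% in these data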;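 also: modified DeaD lifespan yeast strain shifted to restrictive glucose medium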); details: OD615, 48 h, at 10 µM, hits give high values
Summary of the method: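 Material: modified S. cerevisiae; buffer or medium: CSMM-D glucose medium; doses: one concentration, 10 µM final, 0.25% DMSO; incubation: 48 h compound exposure at 30 °C; detection: optical density at 615 nm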

[3] = doxorubicin toxicity protection in MRP-1 cells – H69AR cells, CellTiter-Glo, duplicate, MRP-1 activator project, pilot screen (AID 807;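 active = viability increase at or above a cutoff of the median across tested compounds plus 3 SD, cut at about 8.5% in these data, passing the limit was not always enough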;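 also: compound pretreatment 18-22 h then 72 h combined with doxorubicin; 0% = doxorubicin alone and 100% = vehicle without doxorubicin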); details: H69AR viability with doxorubicin, CellTiter-Glo luminescence; at 10 µM; hits give high values
[4] = viability of HCT116 without oncogenic beta-catenin – human colon tumor cells, pilot screen (AID 823;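 active = cell viability at or below a set limit in both duplicate runs, the limit being the all-compound median minus 4 SD, cut at about 23% in these data, passing the limit was not always enough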;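 also: 0% = wells killed by 20 µM Hyamine and 100% = untreated DMSO cell wells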); details: HCT116 beta-catenin knockout viability, CellTiter-Glo, 60 h; at 10 µM; hits give low values
[5] = viability of PTEN-null HCT116 cells – cell-based, HCT116 clonal line, CellTiter-Glo, pilot screen (AID 824;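 active = viability at or below 27.92% in each of two runs, the all-compound median minus 4 SD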;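 also: 0% = 20 µM Hyamine control and 100% = vehicle cell control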); details: HCT116 PTEN-deleted viability, 60 h, at 10 µM, hits give low values
[6] = RAM pathway blockade in budding yeast – dse1pr::URA3 reporter, 5-FOA selection, pilot screen (AID 869);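 also: 0% = DMSO wells with no growth and 100% = 10 µM 1-NA-PP1 with full growth; RAM network block rescues cells from 5-FOA so hits raise OD615 growth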; details: S. cerevisiae dse1pr::URA3 5-FOA growth, OD615, 2 d; at 10 µM; hits give high values; strain carries analog-sensitive mutant Cbk1 kinase
[7] = RAM signaling pathway blockade in yeast – S. cerevisiae, Pdr1DBD-CYC8 efflux-inhibited sensitized strain, primary screen (AID 1298;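 active = RAM network inhibition above 8.4% in each of two replicates, 3 SD over the compound average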;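 also: 0% = DMSO untreated cells without growth and 100% = 10 µM 1-NA-PP1 full growth; higher means more yeast growth rescued from 5-FOA killing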); details: S. cerevisiae cbk1-as DSE1-URA3 strain, 5-FOA growth OD615, 2 d; at 50 µM; hits give high values

CCOC(=O)N1CCN(C(=O)c2ccccc2NC(=O)COc2ccccc2C)CC1
inactive: growth inhibition [1] -9.27% | growth inhibition [2] 3.48% | viability increase [3] -1.77% | viability [4] 86.3% | viability [5] 82.2% | inhibition [6] 1.29% | RAM network inhibition [7] 5.67%

O=C(c1coc2ccccc2c1=O)N1CCN(c2cccc(C(F)(F)F)c2)CC1
inactive: growth inhibition [1] -20% | growth inhibition [2] -32.1% | viability increase [3] 0.69% | viability [4] 99.8% | viability [5] 99.9% | inhibition [6] 1.23% | RAM network inhibition [7] 5.68%

C=CCNC(=O)c1c(Cl)cccc1Cl
inactive: growth inhibition [1] -12.2% | growth inhibition [2] 3.24% | viability increase [3] -1.31% | viability [4] 90.5% | viability [5] 97.3% | inhibition [6] 0.94% | RAM network inhibition [7] 3.89%

O=C(O)Cc1ccc(NC(=O)C2CCCCC2C(=O)O)cc1 (stereo not drawn)
inactive: growth inhibition [1] -15% | growth inhibition [2] -6.54% | viability increase [3] 0.06% | viability [4] 95.5% | viability [5] 103% | inhibition [6] 0.385% | RAM network inhibition [7] 2.44%

COc1ccc(OC)c(N(CC(=O)NCc2ccccn2)S(C)(=O)=O)c1
inactive: growth inhibition [1] -0.79% | growth inhibition [2] -6.94% | viability increase [3] -2.27% | viability [4] 98.1% | viability [5] 96.3% | inhibition [6] 1.44% | RAM network inhibition [7] 0.46%

Cn1cc(SCC(=O)N2CCN(c3ccccc3)CC2)c2ccccc21
inactive: growth inhibition [1] -0.395% | growth inhibition [2] 11.5% | viability increase [3] -4.68% | viability [4] 91.3% | viability [5] 88.4% | inhibition [6] 1.52% | RAM network inhibition [7] 7.36%

O=C(CCS(=O)(=O)c1cccc2nonc12)NCCc1ccccc1Cl
inactive: growth inhibition [1] -1.5% | growth inhibition [2] -9.76% | viability increase [3] -5.15% | viability [4] 91.2% | viability [5] 82.9% | inhibition [6] 1.33% | RAM network inhibition [7] 4.14%

Cc1c(C(=O)NCc2ccc3c(c2)OCO3)oc2ccccc12
inactive: growth inhibition [1] 1.35% | growth inhibition [2] 16% | viability increase [3] -0.04% | viability [4] 108% | viability [5] 98.9% | inhibition [6] -0.54% | RAM network inhibition [7] 5.64%

O=C(O)c1cc(S(=O)(=O)N2CCCCCC2)c(Cl)cc1Cl
inactive: growth inhibition [1] -2.36% | growth inhibition [2] -0.81% | viability increase [3] -0.57% | viability [4] 90.4% | viability [5] 101% | inhibition [6] 1.18% | RAM network inhibition [7] 6.2%

Cc1ccc(/C(O)=C2\C(=O)C(=O)N(CCN(C)C)C2c2ccccc2F)cc1 (stereo not drawn)
inactive: growth inhibition [1] -10.5% | growth inhibition [2] -5.25% | viability increase [3] -2.92% | viability [4] 88.3% | viability [5] 87.1% | inhibition [6] -0.9% | RAM network inhibition [7] -1.02%

CCOC(=O)c1sc2nc(NC(=O)C3CC3)sc2c1C
inactive: growth inhibition [1] -0.51% | growth inhibition [2] -2.08% | viability increase [3] -5.8% | viability [4] 86% | viability [5] 82.2% | inhibition [6] 4.2% | RAM network inhibition [7] 3.96%

Cn1c(C(C#N)C(=O)Cc2cccc3ccccc23)nc2ccccc21 (stereo not drawn)
inactive: growth inhibition [1] -3.6% | growth inhibition [2] -5.02% | viability increase [3] -1.14% | viability [4] 81.5% | viability [5] 78.9% | inhibition [6] 2.59% | RAM network inhibition [7] 4.32%

c1ccc(Oc2nc(Oc3ccccc3)nc(N3CCOCC3)n2)cc1
inactive: growth inhibition [1] -3.76% | growth inhibition [2] -9.93% | viability increase [3] -2.99% | viability [4] 83.7% | viability [5] 74.1% | inhibition [6] 0.355% | RAM network inhibition [7] 8.11%

CCOC(=O)CSc1nccc(N(C)C)c1C#N
inactive: growth inhibition [1] -5.06% | growth inhibition [2] 7.88% | viability increase [3] 1.04% | viability [4] 99% | viability [5] 100% | inhibition [6] 0.83% | RAM network inhibition [7] 4.81%

CCOc1ccc(-c2nc(C#N)c(N3CCN(Cc4ccccc4)CC3)o2)cc1
inactive: growth inhibition [1] -4.62% | growth inhibition [2] 8.5% | viability increase [3] -0.05% | viability [4] 78.6% | viability [5] 87.2% | inhibition [6] -0.36% | RAM network inhibition [7] 3.33%

O=C(CCn1c(=O)oc2ccccc21)Nc1ccc2c(c1)OCCO2
inactive: growth inhibition [1] -3.18% | growth inhibition [2] -9.54% | viability increase [3] -3.68% | viability [4] 103% | viability [5] 96% | inhibition [6] 1.88% | RAM network inhibition [7] 3.61%

Cn1c(NC(=O)c2cccs2)cc(=O)n(C)c1=O
inactive: growth inhibition [1] 7.14% | growth inhibition [2] 0.885% | viability increase [3] -1.55% | viability [4] 107% | viability [5] 95.5% | inhibition [6] 0.13% | RAM network inhibition [7] -1.35%

COC(=O)C1=CN(C)C=C(C(=O)OC)C1c1ccc(Cl)cc1Cl
inactive: growth inhibition [1] -12.4% | growth inhibition [2] -10.4% | viability increase [3] -2.14% | viability [4] 85.1% | viability [5] 78.2% | inhibition [6] 3.2% | RAM network inhibition [7] 8.48%

COC(=O)c1ccc(-n2nnnc2SCC(=O)N2CCCCC2)cc1
inactive: growth inhibition [1] -8.57% | growth inhibition [2] -21.9% | viability increase [3] -3% | viability [4] 85.8% | viability [5] 86.1% | inhibition [6] 0.045% | RAM network inhibition [7] 1.64%

O=C(NCCN1CCOCC1)c1ccc2c(c1)N(Cc1ccc(F)cc1)C(=O)CS2
inactive: growth inhibition [1] -16.1% | growth inhibition [2] -8.1% | viability increase [3] 3.02% | viability [4] 92.5% | viability [5] 88.9% | inhibition [6] 0.08% | RAM network inhibition [7] 0.11%

CCN(CC)CCNC(=O)c1sc2nc(-c3ccccc3)cn2c1C
inactive: growth inhibition [1] -2.38% | growth inhibition [2] 6.54% | viability increase [3] -1.73% | viability [4] 83.2% | viability [5] 81.4% | inhibition [6] 0.06% | RAM network inhibition [7] 1.57%

Cn1c(SCCSc2nnc(-c3ccccc3)n2C)nnc1-c1ccccc1
inactive: growth inhibition [1] -12.1% | growth inhibition [2] 8.02% | viability increase [3] -0.26% | viability [4] 97.4% | viability [5] 93.8% | inhibition [6] 1.62% | RAM network inhibition [7] 5.17%

CCCNC(=O)C1CC(=O)N(c2ccc(OCC(=O)Nc3cccc(C)c3C)cc2)C1 (stereo not drawn)
inactive: growth inhibition [1] -13.4% | growth inhibition [2] -14.8% | viability increase [3] -1.99% | viability [4] 106% | viability [5] 97.7% | inhibition [6] 2.35% | RAM network inhibition [7] 1.01%

COc1ccc(C(C#N)(CCC#N)CCC#N)cc1OC
inactive: growth inhibition [1] -14.5% | growth inhibition [2] -4.89% | viability increase [3] -1.32% | viability [4] 99.7% | viability [5] 105% | inhibition [6] 1.13% | RAM network inhibition [7] 3.89%
